Experimental findings from ChEMBL document CHEMBL1137537, “Novel oxotremorine-related heterocyclic derivatives: Synthesis and in vitro pharmacology at the muscarinic receptor subtypes” (Bioorg Med Chem, 2007) are described below.

The species entered for one experiment is Oryctolagus cuniculus. The experiment can be described thus: Intrinsic activity at muscarinic M1 receptor in electrically stimulated New Zealand rabbit vas deferens relative to McN-A-343. Format: tissue-based. In short, it runs like this:
(§1)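 Intrinsic activity as ratio of compound's maximal response to that of reference full agonist (McN-A-343 for vas deferens, bethanechol for atrium and ileum), from cumulative concentration–response curves; mean of 6-8 experiments.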

Experiment [1] addresses T1, Muscarinic acetylcholine receptor M1 (Homo sapiens, UniProt P11229).
T1 sequence (P11229 whole entry): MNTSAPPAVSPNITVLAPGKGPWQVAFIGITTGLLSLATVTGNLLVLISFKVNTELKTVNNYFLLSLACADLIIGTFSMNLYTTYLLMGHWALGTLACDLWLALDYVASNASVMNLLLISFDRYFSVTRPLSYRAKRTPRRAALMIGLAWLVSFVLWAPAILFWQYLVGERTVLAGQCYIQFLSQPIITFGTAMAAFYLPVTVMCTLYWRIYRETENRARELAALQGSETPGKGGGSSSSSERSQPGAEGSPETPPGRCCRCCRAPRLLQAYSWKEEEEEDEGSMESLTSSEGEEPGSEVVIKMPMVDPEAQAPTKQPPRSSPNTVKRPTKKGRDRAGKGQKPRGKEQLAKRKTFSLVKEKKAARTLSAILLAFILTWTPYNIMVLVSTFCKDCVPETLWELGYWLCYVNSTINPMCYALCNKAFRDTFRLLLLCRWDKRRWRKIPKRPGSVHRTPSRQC
The experiment can be described thus: biochemical. Format: cell-based, CHO.

Experiment [2] addresses T2, Muscarinic acetylcholine receptor M2 (Homo sapiens, UniProt P08172).
T2 sequence (P08172 whole entry): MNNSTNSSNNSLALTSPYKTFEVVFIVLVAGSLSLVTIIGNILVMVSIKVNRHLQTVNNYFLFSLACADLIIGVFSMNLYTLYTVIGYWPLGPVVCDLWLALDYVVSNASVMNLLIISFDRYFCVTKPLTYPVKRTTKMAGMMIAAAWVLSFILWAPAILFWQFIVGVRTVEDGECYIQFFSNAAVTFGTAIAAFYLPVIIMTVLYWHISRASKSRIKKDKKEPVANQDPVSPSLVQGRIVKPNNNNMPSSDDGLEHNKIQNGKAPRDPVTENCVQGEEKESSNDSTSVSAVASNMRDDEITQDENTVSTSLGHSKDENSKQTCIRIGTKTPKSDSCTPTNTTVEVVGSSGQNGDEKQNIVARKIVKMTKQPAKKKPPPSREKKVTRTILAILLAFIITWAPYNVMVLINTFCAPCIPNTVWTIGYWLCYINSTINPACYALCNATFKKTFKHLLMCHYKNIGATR
Kind of experiment: Displacement of [3H]QNB from human muscarinic M2 receptor expressed in CHO cells. Format: cell-based. In short, it runs like this:
(§2)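 Membranes (10-50 µg protein) from stable CHO lines expressing human m2-m5, competed against 180 pM [3H]QNB in 50 mM Tris-HCl pH 7.4 with 1% DMSO; 120 min at 25 °C to equilibrium; nonspecific binding with 0.5 µM atropine; GF-C filtration, scintillation counting; IC50 by logistic fit, Ki via Cheng–Prusoff using saturation-derived KD (5–2500 pM [3H]QNB).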

For experiment [3], the target named is Muscarinic acetylcholine receptor M3 (Homo sapiens, UniProt P20309). The experiment can be described thus: Displacement of [3H]QNB from human muscarinic M3 receptor expressed in CHO cells. Format: cell-based. (In general: Displacement assays read how much labelled ligand stays bound in the presence of the test substance.)
For experiment [4], the target named is T3, Muscarinic acetylcholine receptor M4 (Homo sapiens, UniProt P08173).
T3 sequence (P08173 whole entry): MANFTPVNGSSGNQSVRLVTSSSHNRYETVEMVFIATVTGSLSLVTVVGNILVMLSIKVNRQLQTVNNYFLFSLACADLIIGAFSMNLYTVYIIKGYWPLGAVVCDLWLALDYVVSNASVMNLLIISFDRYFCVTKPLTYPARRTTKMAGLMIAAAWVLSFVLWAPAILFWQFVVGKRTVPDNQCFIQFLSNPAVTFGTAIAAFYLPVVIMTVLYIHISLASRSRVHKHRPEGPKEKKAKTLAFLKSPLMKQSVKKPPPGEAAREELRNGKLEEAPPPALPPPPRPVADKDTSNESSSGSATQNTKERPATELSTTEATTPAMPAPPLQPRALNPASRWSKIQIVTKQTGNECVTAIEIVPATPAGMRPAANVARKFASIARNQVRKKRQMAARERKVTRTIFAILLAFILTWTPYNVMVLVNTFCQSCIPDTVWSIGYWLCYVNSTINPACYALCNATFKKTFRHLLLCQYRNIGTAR
The experiment can be described thus: Displacement of [3H]QNB from human muscarinic M4 receptor expressed in CHO cells. Format: cell-based. The method in brief:
as §2

Experiment [5] has as its target T4, Muscarinic acetylcholine receptor M5 (Homo sapiens, UniProt P08912).
T4 sequence (P08912 whole entry): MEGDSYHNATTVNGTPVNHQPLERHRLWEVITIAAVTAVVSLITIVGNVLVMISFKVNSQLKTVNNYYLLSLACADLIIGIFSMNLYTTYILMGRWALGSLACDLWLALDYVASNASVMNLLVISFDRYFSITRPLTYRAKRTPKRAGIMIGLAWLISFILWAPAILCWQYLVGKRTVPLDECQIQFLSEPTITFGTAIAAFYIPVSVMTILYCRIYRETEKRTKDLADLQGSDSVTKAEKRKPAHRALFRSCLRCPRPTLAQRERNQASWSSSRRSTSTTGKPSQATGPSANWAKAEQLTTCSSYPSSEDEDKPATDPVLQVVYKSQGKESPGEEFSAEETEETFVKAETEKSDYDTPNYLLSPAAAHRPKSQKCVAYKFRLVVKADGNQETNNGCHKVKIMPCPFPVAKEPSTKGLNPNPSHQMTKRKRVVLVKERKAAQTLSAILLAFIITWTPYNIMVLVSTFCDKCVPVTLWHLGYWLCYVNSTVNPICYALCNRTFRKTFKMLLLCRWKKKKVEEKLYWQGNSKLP
The experiment can be described thus: Displacement of [3H]QNB from human muscarinic M5 receptor expressed in CHO cells. Format: cell-based.

A short description of experiment [6]: Agonist activity at muscarinic M1 receptor in electrically stimulated New Zealand rabbit vas deferens. The settings on record: Oryctolagus cuniculus. Format: functional, tissue-based.
Experiment [7] in a line: Agonist activity at muscarinic M2 receptor in electrically stimulated guinea-pig left atrium. Format: functional, tissue-based. The conditions noted are these: Cavia porcellus, Cardiac atrium.
The species entered for another experiment is Cavia porcellus. The experiment can be described thus: Intrinsic activity at muscarinic M2 receptor in electrically stimulated guinea-pig left atrium relative to benthanechol. Format: tissue-based. The settings on record: Cardiac atrium. The method in brief: as §1
Experiment [8] concerns the target Muscarinic acetylcholine receptor M3 (Cavia porcellus) (UniProt Q8VH26). The experiment can be described thus: Intrinsic activity at muscarinic M3 receptor in guinea-pig ileum relative to benthanechol. Format: tissue-based. The method in brief: as §1
The target is the same in experiment [9]. The experiment can be described thus: Antagonist activity at muscarinic M3 receptor in guinea-pig ileum. Format: functional, tissue-based. The method in brief: (§3)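 Antagonist mode: after 30 min incubation with test compound (10 nM–100 µM), concentration–response curve to full agonist (bethanechol or McN-A-343) repeated; pKB as molar concentration giving twofold EC50 shift, Furchgott's method; mean of 6-8 experiments.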

In experiment [10] the target is T5, Muscarinic acetylcholine receptor M3 (Cavia porcellus, UniProt Q8VH26). Kind of experiment: Agonist activity at muscarinic M3 receptor in guinea-pig ileum. Format: functional, tissue-based. In short, it runs like this:
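Guinea-pig ileal segments 2–3 cm, 1.0 g tension, 37 °C Krebs-Henseleit with carbogen, 45 min equilibration; isometric contractions to cumulative agonist concentrations; pEC50 by least-squares linear regression; mean of 6-8 experiments.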

Experiment [11] in a line: Antagonist activity at muscarinic M1 receptor in electrically stimulated New Zealand rabbit vas deferens. Format: functional, Oryctolagus cuniculus. The method in brief: as §3
The nature of experiment [12]: Antagonist activity at muscarinic M2 receptor in electrically stimulated guinea-pig left atrium. Format: functional, Cavia porcellus, Cardiac atrium. The method in brief: as §3
Experiment [13] addresses T5, Muscarinic acetylcholine receptor M3. Kind of experiment: Binding affinity to muscarinic M3 receptor in guinea-pig ileum. Format: tissue-based. The method in brief:
(§4)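 Apparent affinity pKD: for full agonists by receptor inactivation with phenoxybenzamine (1-10 µM, 20-30 min); for partial agonists by McKay's method comparing curves with reference full agonist; mean of 6-8 experiments.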

Experiment [14] can be described thus: Binding affinity to muscarinic M2 receptor in electrically stimulated guinea-pig left atrium. Format: tissue-based, Cavia porcellus, Cardiac atrium. In short, it runs like this:
as §4

Experiment [15] can be described thus: Binding affinity to muscarinic M1 receptor in electrically stimulated New Zealand rabbit vas deferens. Format: tissue-based, Oryctolagus cuniculus. In short, it runs like this:
as §4

A value given as a limit tells only on which side of the number the result lay.

T5 sequence (Q8VH26 whole entry): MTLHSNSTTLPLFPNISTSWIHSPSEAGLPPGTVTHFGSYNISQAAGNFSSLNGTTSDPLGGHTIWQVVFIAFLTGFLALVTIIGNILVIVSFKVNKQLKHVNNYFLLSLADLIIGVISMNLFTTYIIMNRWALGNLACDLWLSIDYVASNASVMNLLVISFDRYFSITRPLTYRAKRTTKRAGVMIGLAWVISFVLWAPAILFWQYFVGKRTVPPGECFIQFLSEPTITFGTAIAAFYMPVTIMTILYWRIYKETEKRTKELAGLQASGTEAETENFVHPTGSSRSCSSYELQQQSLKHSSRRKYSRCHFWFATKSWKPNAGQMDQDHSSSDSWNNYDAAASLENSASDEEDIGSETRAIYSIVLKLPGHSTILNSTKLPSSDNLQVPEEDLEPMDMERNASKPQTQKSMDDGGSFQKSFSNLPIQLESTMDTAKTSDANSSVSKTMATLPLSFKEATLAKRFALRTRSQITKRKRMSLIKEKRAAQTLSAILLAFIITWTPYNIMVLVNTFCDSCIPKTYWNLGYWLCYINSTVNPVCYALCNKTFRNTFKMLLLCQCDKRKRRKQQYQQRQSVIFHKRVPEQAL
Sequence of Muscarinic acetylcholine receptor M3 (Cavia porcellus) (Q8VH26 1-587): as the sequence (Q8VH26 whole entry) above
Sequence of Muscarinic acetylcholine receptor M3 (Homo sapiens, UniProt P20309) (P20309 whole entry): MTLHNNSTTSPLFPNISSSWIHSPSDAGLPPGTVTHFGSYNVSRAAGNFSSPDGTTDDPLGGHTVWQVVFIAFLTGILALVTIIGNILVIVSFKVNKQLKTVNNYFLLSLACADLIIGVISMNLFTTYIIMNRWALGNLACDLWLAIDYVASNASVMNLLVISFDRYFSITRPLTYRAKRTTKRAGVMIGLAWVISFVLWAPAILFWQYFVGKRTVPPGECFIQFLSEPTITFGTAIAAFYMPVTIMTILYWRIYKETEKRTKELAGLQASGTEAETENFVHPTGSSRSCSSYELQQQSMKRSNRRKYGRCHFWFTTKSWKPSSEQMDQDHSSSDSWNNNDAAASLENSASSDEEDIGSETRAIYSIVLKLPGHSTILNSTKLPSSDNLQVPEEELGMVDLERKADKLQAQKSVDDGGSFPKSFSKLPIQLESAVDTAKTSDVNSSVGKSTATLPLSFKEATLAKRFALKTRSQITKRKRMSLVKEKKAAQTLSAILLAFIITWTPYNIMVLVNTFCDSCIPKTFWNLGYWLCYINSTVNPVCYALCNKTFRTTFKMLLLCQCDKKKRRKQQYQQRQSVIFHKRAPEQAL

The Ki is the dissociation constant of the complex between target and ligand, obtained from inhibition or displacement. A low value points to a stronger hold on the target. By EC50 is commonly meant the concentration that produces a half-maximal response. A lower EC50 goes with greater potency. One may read the pKb as the Kb on a negative log10 scale, so that one unit is a factor of ten. Consider `C(#CCN1CCCC1)COc1cc(-c2ccccc2)on1`, for which the figures for the Intrinsic activity (in the experiment listed under Oryctolagus cuniculus; in the experiment listed under Cavia porcellus; in [8]) were 1, 0.6 and 0, respectively. Moreover, the Ki in experiment [1] was 6.14 µM; in experiment [2], more than 10 µM; in [3] it was 4.01 µM; in experiment [4] it was 5.48 µM; in experiment [5], 6.88 µM. The EC50 in experiment [6] is 44.7 µM; in experiment [7], 21.9 µM. Further, in experiment [9], the pKb is 4.94.
The Kd is a measure of binding affinity in units of concentration. A low value points to higher affinity. `Cc1cc(OCC#CCN2CCCC2)no1.O=C(O)/C=C/C(=O)O`: the Intrinsic activity in the experiment filed under Oryctolagus cuniculus came out at 0; in the experiment listed under Cavia porcellus, 0; in experiment [8] it was 0.4. Further, the Ki in experiment [2] and in experiment [5] was more than 10 µM in each case. The same compound had an EC50 in [10] of 15.1 µM. Moreover, the negative-log Kb (pKb) is reported as 5.66 in experiment [11] and 4.81 in experiment [12]. For the same compound, the Kd in experiment [13] was 15.5 µM.
Broadly, the pKd is −log10 of the Kd, conventionally taken in molar units. Read a low pKd as a high Kd. Consider `Cc1cc(OCC#CC[N+](C)(C)C)no1.[I-]`, for which the values for the Intrinsic activity (in the experiment listed under Oryctolagus cuniculus; in the experiment filed under Cavia porcellus; in experiment [8]) were 0.9, 1 and 1, respectively. The inhibition constant Ki in experiment [1] was more than 10 µM; in [2], 0.05 µM; in experiment [3], 3.99 µM; in experiment [4], 0.682 µM; in experiment [5], 6.31 µM. Further, the values for the 50% effective concentration (EC50) in [6], in experiment [7] and in experiment [10] were 0.0398 µM, 0.00661 µM and 0.00724 µM, respectively. The negative-log Kd (pKd) in experiment [14] is listed as 7.03; in experiment [15] it was 6.97. The compound also gave a dissociation constant Kd in [13] of 0.676 µM.
Take `O=C(O)C(=O)O.O=C1CCON1CC#CCN1CCCCC1`: the Intrinsic activity turned out to be 0 in the experiment filed under Oryctolagus cuniculus, 0.2 in the experiment listed under Cavia porcellus and 0 in [8]. Also, the inhibition constant (Ki) in experiment [1] stood at 0.819 µM; in [2] it was 0.04 µM; in [3], 0.537 µM; in experiment [4], 0.792 µM; in experiment [5] it was 0.544 µM. Moreover, the pKb in experiment [11] stood at 6.45; in experiment [12] it was 5.94; in experiment [9] it was 5.55.
For `C[N+]1(CC#CCOC2=NOCC2)CCCCC1.[I-]`, the values for the Intrinsic activity (in the experiment filed under Oryctolagus cuniculus; in the experiment filed under Cavia porcellus; in [8]) were 0.4, 1 and 1, respectively. Further, the inhibition constant Ki in experiment [1] was 7.37 µM; in experiment [2], 0.219 µM; in experiment [3], 4.74 µM; in experiment [4], 1.68 µM; in experiment [5], 4.12 µM. In addition, the figures for the concentration giving a half-maximal response (EC50) in experiment [6], in [7] and in experiment [10] were 0.794 µM, 0.0457 µM and 0.269 µM, respectively. Besides, the pKd turned out to be 6.74 in experiment [14] and 6.51 in experiment [15]. This compound also showed a dissociation constant (Kd) in experiment [13] of 0.295 µM.
On to `Cc1cc(OCC#CCN(C)C)no1.O=C(O)/C=C/C(=O)O`, for which the Intrinsic activity came out at 0.6 in the experiment filed under Oryctolagus cuniculus, 1 in the experiment listed under Cavia porcellus and 1.1 in experiment [8]. In addition, the inhibitory constant (Ki) in [1] was more than 10 µM; in [2] it was 3.8 µM; in experiment [3] it was more than 10 µM; in [4], 1.1 µM; in experiment [5], more than 10 µM. The results for the EC50 in [6], in experiment [7] and in experiment [10] were 3.47 µM, 0.513 µM and 0.794 µM, respectively. In addition, the negative logarithm of the Kd (pKd) amounted to 3.56 in experiment [14] and 5.45 in experiment [15]. This compound showed a Kd in experiment [13] of 39.8 µM.
On to `C[N+]1(CC#CCOc2cc(-c3ccccc3)on2)CCCC1.[I-]`, for which the Intrinsic activity (in the experiment listed under Oryctolagus cuniculus; in the experiment filed under Cavia porcellus; in experiment [8]) was 0 throughout. In addition, the Ki is 3.38 µM in experiment [1]; more than 10 µM in experiment [2]; 1.45 µM in [3]; 5.99 µM in experiment [4]; 1.84 µM in [5]. For the same compound, the results for the negative logarithm of the Kb (pKb) in experiment [11], in experiment [12] and in experiment [9] were 6.88, 5.95 and 5.53, respectively.
